Source: ChEMBL document CHEMBL4138221, “Discovery, optimization and biological evaluation for novel c-Met kinase inhibitors” (Eur J Med Chem, 2018)

Columns and labels:
EBC-1 = test: Antiproliferative activity against human EBC1 cells after 72 hrs by Alamarblue assay; conditions: EBC-1, 72 h
MKN-45 = test: Antiproliferative activity against human MKN45 cells after 72 hrs by Alamarblue assay; conditions: MKN-45, 72 h
A549 [1] = test: Antiproliferative activity against human A549 cells at 10 uM after 72 hrs by Alamarblue assay relative to control; format: functional; conditions: A549, 72 h, read-out: GI
Procedure, shortened: (§1)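 Single-concentration screen in cells kept at 37 °C and 5% CO2. Cells were plated in 10% FBS medium, then moved after 24 h to serum-free medium with 0.04% BSA. Compound exposure lasted 72 h. AlamarBlue was added for 1–4 h at 37 °C protected from light, and fluorescence was measured at ex 570 / em 585 nm.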

HCT-116 [2] = test: Antiproliferative activity against human HCT116 cells at 10 uM after 72 hrs by Alamarblue assay relative to control; format: functional; conditions: HCT-116, 72 h, read-out: GI; procedure, shortened: as §1
MCF7 [3] = test: Antiproliferative activity against human MCF7 cells at 10 uM after 72 hrs by Alamarblue assay relative to control; format: functional; conditions: MCF7, 72 h, read-out: GI; procedure, shortened: as §1
PC-3 [4] = test: Antiproliferative activity against human PC3 cells at 10 uM after 72 hrs by Alamarblue assay relative to control; format: functional; conditions: PC-3, 72 h, read-out: GI; procedure, shortened: as §1
SGC-7901 [5] = test: Antiproliferative activity against human SGC7901 cells at 10 uM after 72 hrs by Alamarblue assay relative to control; format: functional; conditions: SGC-7901, 72 h, read-out: GI; procedure, shortened: as §1
NCI-H460 = test: Antiproliferative activity against human NCI-H460 cells after 72 hrs by Alamarblue assay; format: functional, cell-based; conditions: NCI-H460, 72 h
Procedure, shortened: (§2)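 Cells were seeded in medium with 10% FBS at 37 °C and 5% CO2. After 24 h the medium was switched to serum-free medium containing 0.04% BSA, and cells were exposed to compound for 72 h. AlamarBlue was then added for 1–4 h at 37 °C in the dark, and fluorescence was read at ex 570 / em 585 nm. IC50 was obtained by nonlinear regression fitting.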

PC-3 [6] = test: Antiproliferative activity against human PC3 cells after 72 hrs by Alamarblue assay; format: functional, cell-based; conditions: PC-3, 72 h; procedure, shortened: as §2
COLO 205 = test: Antiproliferative activity against human COLO205 cells after 72 hrs by Alamarblue assay; format: functional, cell-based; conditions: COLO 205, 72 h; procedure, shortened: as §2
A549 [7] = test: Antiproliferative activity against human A549 cells after 72 hrs by Alamarblue assay relative to control; conditions: A549, 72 h
HCT-116 [8] = test: Antiproliferative activity against human HCT116 cells after 72 hrs by Alamarblue assay relative to control; conditions: HCT-116, 72 h
MCF7 [9] = test: Antiproliferative activity against human MCF7 cells after 72 hrs by Alamarblue assay relative to control; conditions: MCF7, 72 h
SGC-7901 [10] = test: Antiproliferative activity against human SGC7901 cells after 72 hrs by Alamarblue assay relative to control; conditions: SGC-7901, 72 h
[11] = target: Hepatocyte growth factor receptor (Homo sapiens, UniProt P08581); test: Inhibition of human GST-tagged c-MET using KKKSPGEYVNIEFG as substrate preincubated for 20 mins followed by [gamma-33P]ATP addition and measured after 2 hrs by filter-binding assay
Hepatocyte growth factor receptor, sequence (P08581 whole entry): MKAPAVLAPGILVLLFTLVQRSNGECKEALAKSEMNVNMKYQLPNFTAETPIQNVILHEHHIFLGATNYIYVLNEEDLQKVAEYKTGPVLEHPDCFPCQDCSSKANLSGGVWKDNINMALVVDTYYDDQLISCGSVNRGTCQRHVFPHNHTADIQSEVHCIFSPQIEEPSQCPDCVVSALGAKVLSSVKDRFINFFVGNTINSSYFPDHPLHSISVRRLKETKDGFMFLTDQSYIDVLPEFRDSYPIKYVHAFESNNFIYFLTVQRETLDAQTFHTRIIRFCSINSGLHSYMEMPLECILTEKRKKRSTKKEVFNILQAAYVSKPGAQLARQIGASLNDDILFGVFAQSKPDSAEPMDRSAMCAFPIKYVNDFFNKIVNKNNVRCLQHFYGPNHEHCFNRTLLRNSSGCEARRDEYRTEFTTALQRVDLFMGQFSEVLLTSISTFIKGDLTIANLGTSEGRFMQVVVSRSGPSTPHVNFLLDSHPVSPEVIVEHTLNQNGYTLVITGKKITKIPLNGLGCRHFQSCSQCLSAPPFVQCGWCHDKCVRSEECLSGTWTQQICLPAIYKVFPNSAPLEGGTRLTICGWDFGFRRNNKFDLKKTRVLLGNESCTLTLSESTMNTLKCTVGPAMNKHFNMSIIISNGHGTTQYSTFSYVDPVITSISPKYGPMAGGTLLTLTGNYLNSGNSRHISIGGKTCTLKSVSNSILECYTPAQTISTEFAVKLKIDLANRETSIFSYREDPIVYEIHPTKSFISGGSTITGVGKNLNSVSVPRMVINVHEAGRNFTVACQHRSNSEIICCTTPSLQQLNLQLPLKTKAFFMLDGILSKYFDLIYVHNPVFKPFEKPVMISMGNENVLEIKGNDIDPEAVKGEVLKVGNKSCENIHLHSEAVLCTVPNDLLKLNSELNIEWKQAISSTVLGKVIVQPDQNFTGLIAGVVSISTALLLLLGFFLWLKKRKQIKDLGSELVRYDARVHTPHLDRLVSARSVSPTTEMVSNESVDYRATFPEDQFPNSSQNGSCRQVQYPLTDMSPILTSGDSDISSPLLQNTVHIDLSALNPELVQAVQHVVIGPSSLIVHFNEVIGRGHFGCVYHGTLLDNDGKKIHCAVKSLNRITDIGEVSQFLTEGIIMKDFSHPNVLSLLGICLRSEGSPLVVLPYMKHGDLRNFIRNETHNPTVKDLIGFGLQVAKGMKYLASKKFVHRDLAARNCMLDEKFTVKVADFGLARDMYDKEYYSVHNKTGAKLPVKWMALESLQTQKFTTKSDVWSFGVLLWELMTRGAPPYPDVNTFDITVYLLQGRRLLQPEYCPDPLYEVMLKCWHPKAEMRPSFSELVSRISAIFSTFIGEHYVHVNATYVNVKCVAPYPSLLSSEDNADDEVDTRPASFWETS

[12] = target: Vascular endothelial growth factor receptor 2 (Homo sapiens, UniProt P35968); test: Inhibition of KDR (unknown origin)
Vascular endothelial growth factor receptor 2, sequence (P35968 whole entry): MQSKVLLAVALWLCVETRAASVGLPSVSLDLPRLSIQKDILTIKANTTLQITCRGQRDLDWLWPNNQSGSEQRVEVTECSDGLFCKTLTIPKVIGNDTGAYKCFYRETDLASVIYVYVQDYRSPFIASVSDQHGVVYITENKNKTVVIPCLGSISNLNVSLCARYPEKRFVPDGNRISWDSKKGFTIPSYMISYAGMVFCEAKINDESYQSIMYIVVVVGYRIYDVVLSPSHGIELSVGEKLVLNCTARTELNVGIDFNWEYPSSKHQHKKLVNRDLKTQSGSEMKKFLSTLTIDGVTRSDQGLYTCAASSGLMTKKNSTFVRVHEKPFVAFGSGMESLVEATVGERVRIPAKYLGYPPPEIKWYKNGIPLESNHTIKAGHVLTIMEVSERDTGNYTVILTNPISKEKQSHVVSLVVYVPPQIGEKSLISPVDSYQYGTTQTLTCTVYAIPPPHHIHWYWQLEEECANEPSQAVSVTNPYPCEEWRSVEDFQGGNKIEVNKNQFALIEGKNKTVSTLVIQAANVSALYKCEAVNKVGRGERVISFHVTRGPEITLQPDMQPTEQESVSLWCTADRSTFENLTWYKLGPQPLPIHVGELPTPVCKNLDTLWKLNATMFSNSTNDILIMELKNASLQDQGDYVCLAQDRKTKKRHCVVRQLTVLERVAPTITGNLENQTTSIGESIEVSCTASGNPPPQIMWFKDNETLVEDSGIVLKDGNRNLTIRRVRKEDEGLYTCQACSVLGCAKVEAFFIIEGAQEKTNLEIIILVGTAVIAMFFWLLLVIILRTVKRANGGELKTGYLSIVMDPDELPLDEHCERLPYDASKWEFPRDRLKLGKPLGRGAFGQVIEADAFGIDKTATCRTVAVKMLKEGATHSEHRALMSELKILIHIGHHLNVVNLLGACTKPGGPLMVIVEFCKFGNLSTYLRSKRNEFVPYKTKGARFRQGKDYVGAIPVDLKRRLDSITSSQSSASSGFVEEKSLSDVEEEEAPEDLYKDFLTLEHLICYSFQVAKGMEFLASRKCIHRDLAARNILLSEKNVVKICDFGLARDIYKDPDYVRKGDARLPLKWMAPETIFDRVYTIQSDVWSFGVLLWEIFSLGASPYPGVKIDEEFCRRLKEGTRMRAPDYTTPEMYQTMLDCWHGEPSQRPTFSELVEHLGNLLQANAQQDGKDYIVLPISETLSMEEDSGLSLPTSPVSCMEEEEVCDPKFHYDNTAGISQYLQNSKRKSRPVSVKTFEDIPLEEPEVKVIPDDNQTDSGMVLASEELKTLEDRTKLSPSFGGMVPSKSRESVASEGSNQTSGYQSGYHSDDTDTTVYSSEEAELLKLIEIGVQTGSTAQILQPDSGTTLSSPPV

[13] = target: Serine/threonine-protein kinase B-raf (Homo sapiens) (UniProt P15056); test: Inhibition of B-raf (unknown origin) at 50 uM
Serine/threonine-protein kinase B-raf (Homo sapiens), sequence (P15056 whole entry): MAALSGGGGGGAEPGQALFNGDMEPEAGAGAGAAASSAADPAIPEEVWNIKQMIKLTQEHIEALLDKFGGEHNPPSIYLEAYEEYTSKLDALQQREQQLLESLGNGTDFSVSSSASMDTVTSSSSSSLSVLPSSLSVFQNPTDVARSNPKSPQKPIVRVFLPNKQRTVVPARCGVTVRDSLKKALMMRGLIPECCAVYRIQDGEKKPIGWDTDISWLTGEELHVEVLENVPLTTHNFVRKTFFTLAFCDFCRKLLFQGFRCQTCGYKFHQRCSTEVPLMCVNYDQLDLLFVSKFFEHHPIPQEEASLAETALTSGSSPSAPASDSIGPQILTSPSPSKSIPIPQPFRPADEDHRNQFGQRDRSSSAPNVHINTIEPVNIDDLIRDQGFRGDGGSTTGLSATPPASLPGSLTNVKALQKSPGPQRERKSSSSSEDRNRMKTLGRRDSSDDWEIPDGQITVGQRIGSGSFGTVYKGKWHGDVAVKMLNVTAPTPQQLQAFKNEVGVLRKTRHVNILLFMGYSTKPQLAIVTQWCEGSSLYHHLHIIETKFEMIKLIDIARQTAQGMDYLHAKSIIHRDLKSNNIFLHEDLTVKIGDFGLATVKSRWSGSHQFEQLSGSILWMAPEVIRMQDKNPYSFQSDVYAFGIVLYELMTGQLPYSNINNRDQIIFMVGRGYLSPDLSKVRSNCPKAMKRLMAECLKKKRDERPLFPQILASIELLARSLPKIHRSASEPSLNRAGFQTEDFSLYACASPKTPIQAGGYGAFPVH

Compound	IC50 (MKN-45) [nM]	IC50 (NCI-H460) [nM]	IC50 (PC-3 [6]) [nM]	IC50 (COLO 205) [nM]	IC50 (EBC-1) [nM]	inhibition of growth at 10 µM (A549 [1]) [%]	inhibition of growth at 10 µM (HCT-116 [2]) [%]	inhibition of growth at 10 µM (MCF7 [3]) [%]	inhibition of growth at 10 µM (PC-3 [4]) [%]	inhibition of growth at 10 µM (SGC-7901 [5]) [%]	also measured
COc1ccc(Cc2nnc3sc(-c4ccccc4OC)nn23)cc1						10.4	8.2	35.7	57.7	15.5	
Fc1ccccc1-c1cn2c(COc3ccc4c(c3)OCO4)nnc2s1						20.1	4.73	45.4	19.4	12.4	
COc1ccc2c(OCc3nnc4sc(-c5cc6ccccc6[nH]5)nn34)ccnc2c1	1170	2060	2970	2240	506						
COc1ccc(Cc2nnc3sc(-c4cc5ccccc5[nH]4)nn23)cc1						6.08	0.64	14.9	55.1	12.3	IC50 [11]: 190 nM; IC50 [12]: 3330 nM; inhibition [13]: 17.8%

More lines, main results first:

IC50 (MKN-45) [nM]	IC50 (NCI-H460) [nM]	IC50 (PC-3 [6]) [nM]	IC50 (COLO 205) [nM]	Compound	IC50 (EBC-1) [nM]	inhibition of growth at 10 µM (A549 [1]) [%]	inhibition of growth at 10 µM (HCT-116 [2]) [%]	inhibition of growth at 10 µM (MCF7 [3]) [%]	inhibition of growth at 10 µM (PC-3 [4]) [%]	inhibition of growth at 10 µM (SGC-7901 [5]) [%]	also measured
1020				COc1ccc2c(OCc3nnc4sc(-c5ccc6[nH]cnc6c5)nn34)ccnc2c1	3170						
22	2240	9790	2450	C[C@@H](Oc1cc(-c2cnn(C3CCNCC3)c2)cnc1N)c1c(Cl)ccc(F)c1Cl [CRIZOTINIB]	13						IC50 (A549 [7]): 134 nM; IC50 (HCT-116 [8]): 254 nM; IC50 (MCF7 [9]): 45 nM; IC50 (SGC-7901 [10]): 321 nM
